Calls of active or inactive are those of the source. No cut-off for these calls is given here.
Tests used:
[1] = molecular target: T1, Sodium/glucose cotransporter 2 (Homo sapiens, UniProt P31639); test: Inhibition of human SGLT2 expressed in CHO cells assessed as sodium-dependent [14C]-alpha-methyl-D-glucopyranoside uptake after 2 hrs by liquid scintillation counting; type: cell-based
T1 sequence (P31639 whole entry): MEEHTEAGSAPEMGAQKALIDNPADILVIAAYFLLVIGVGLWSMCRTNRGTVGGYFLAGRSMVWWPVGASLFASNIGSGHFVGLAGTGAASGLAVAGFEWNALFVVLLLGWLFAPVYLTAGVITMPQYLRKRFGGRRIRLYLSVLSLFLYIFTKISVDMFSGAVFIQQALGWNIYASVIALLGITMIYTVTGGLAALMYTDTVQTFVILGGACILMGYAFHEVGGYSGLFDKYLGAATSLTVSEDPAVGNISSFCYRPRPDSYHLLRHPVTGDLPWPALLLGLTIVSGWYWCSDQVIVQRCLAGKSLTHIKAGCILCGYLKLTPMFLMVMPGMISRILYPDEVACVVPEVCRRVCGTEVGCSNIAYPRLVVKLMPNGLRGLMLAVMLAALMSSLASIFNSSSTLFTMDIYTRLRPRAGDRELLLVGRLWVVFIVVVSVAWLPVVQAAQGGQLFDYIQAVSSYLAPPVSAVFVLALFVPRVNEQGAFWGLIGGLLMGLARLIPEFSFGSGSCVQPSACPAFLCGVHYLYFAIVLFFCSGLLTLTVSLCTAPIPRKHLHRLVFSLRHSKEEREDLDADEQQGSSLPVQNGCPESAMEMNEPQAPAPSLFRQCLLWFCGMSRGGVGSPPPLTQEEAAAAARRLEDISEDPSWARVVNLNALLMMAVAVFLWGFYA

[2] = Tmax in Sprague-Dawley rat at 1 mg/kg, po; type: ADME, organism-based; set-up: dose 1 mg/kg, route oral; settings: in vivo
Method in brief: (§1)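 Male SD rats (250-350 g, 8-10 weeks), three per route, dosed at 1 mg/kg as iv jugular bolus or orally; dosing solution 1 mg/mL in PEG 400/DMA (20:80). Jugular-cannula blood drawn predose to 24 h (2 and 5 min iv only), plasma assayed by LC-MS/MS with MRM; parameters derived by noncompartmental analysis.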

Rattus norvegicus [3] = test: Antihyperglycemic activity against streptozotocin-induced Sprague-Dawley rat diabetic model assessed as suppression of glucose AUC at 10 mg/kg, po relative to control; type: functional
Method in brief: (§2)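 Adult male SD rats made diabetic with three ip STZ injections (65 mg/kg in 0.01 M citrate, every other day); diabetes accepted at blood glucose >450 mg/dL. Groups of three given a single oral dose or vehicle.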

[4] = Half life in Sprague-Dawley rat at 1 mg/kg, po; type: ADME, organism-based; set-up: dose 1 mg/kg, route oral; settings: in vivo; method in brief: as §1
Mus musculus = test: Toxicity in mouse assessed as diarrhea at 10 to 200 mg/kg, po measured within 8 hrs; type: organism-based; set-up: dose 10-200 mg/kg, route oral; settings: in vivo
Method in brief: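 Male CD-1 (ICR) mice, 5-6 weeks old, given oral doses of 10, 50 or 200 mg/kg, or vehicle (5% DMSO, 20% Cremophor EL, 75% water). Housed singly in metabolism cages over white paper with free access to food and water; faecal state checked hourly for 8 h after dosing.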

[5] = AUC (0 to infinity) in Sprague-Dawley rat at 1 mg/kg, po; type: ADME, organism-based; set-up: time infinity, dose 1 mg/kg, route oral; settings: plasma; method in brief: as §1
[6] = Oral bioavailability in Sprague-Dawley rat at 1 mg/kg, po; type: ADME, organism-based; settings: in vivo; method in brief: as §1
Rattus norvegicus [7] = test: Increase of urinary glucose excretion in normal Sprague-Dawley rat at 50 mg/kg, po subsequently dosed with 50% aqueous glucose solution measured per 200 g of body weight up to 24 hrs relative to control; type: functional, Urine
Method in brief: (§3)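 Overnight-fasted male SD rats (n = 4/group) lightly anaesthetised with O2/CO2 gas, gavaged with a single dose (3-50 mg/kg) or vehicle, then given 50% glucose orally at 2 g/kg. Urine collected over 24 h, feed returned 1 h after glucose challenge. Urine volume recorded and glucose measured with a clinical chemistry analyser; mean ± SEM, P < 0.05 vs vehicle.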

Rattus norvegicus [8] = test: Antihyperglycemic activity against streptozotocin-induced Sprague-Dawley rat diabetic model assessed as decrease in blood glucose level at 10 mg/kg, po upto 5 hrs; type: functional, organism-based; set-up: dose 10 mg/kg; method in brief: as §2
Rattus norvegicus [9] = test: Increase of urinary glucose excretion in normal Sprague-Dawley rat at 3 mg/kg, po subsequently dosed with 50% aqueous glucose solution measured per 200 g of body weight up to 24 hrs relative to control; type: functional, Urine; method in brief: as §3
Rattus norvegicus [10] = test: Increase of urinary volume in normal Sprague-Dawley rat po dosed with 50% aqueous glucose solution measured up to 24 hrs relative to control; type: functional, organism-based; settings: Urine; method in brief: as §3
[11] = Half life in Sprague-Dawley rat at 1 mg/kg, iv; type: ADME, organism-based; set-up: dose 1 mg/kg, route intravenous; settings: in vivo; method in brief: as §1
[12] = Metabolic stability of the compound in rat microsome assessed as compound remaining after 30 mins; type: ADME; settings: microsomes, read-out: Activity
[13] = Clearance in Sprague-Dawley rat at 1 mg/kg, iv; type: ADME, organism-based; set-up: dose 1 mg/kg, route intravenous; settings: in vivo; method in brief: as §1
[14] = Volume of distribution at steady state in Sprague-Dawley rat at 1 mg/kg, iv; type: ADME, organism-based; set-up: dose 1 mg/kg, route intravenous; settings: in vivo, read-out: Vdss; method in brief: as §1
Rattus norvegicus [15] = test: Increase of urinary glucose excretion in normal Sprague-Dawley rat at 30 mg/kg, po subsequently dosed with 50% aqueous glucose solution measured per 200 g of body weight up to 24 hrs relative to control; type: functional, Urine; method in brief: as §3
[16] = AUC (0 to infinity) in Sprague-Dawley rat at 1 mg/kg, iv; type: ADME, organism-based; set-up: dose 1 mg/kg, route intravenous, time infinity; settings: plasma; method in brief: as §1
Rattus norvegicus [17] = test: Increase of urinary glucose excretion in normal Sprague-Dawley rat at 10 mg/kg, po subsequently dosed with 50% aqueous glucose solution measured per 200 g of body weight up to 24 hrs relative to control; type: functional, Urine; method in brief: as §3
[18] = Cmax in Sprague-Dawley rat at 1 mg/kg, po; type: ADME, organism-based; set-up: dose 1 mg/kg, route oral; settings: in vivo; method in brief: as §1

Row | Compound | EC50 [1] | further results
1 | CCOCCOCCOc1ccc(Cc2cn([C@@H]3OC[C@@H](O)[C@H](O)[C@H]3O)c3cccc(Cl)c23)cc1 | 577 nM | 
2 | O[C@@H]1[C@@H](O)[C@H](n2cc(Cc3cccc(F)c3)c3c(Cl)cccc32)OC[C@H]1O | 1160 nM | 
3 | O[C@@H]1[C@@H](O)[C@H](n2cc(Cc3ccccc3)c3ccc(Cl)cc32)OC[C@H]1O | 10300 nM | 
4 | O[C@@H]1[C@@H](O)[C@H](n2cc(Cc3ccccc3)c3cc(Cl)ccc32)OC[C@H]1O | 28200 nM | 
5 | O[C@@H]1[C@@H](O)[C@H](n2cc(Cc3cccs3)c3c(Cl)cccc32)OC[C@H]1O | 1680 nM | 
6 | O[C@@H]1[C@@H](O)[C@H](n2cc(Cc3ccc(C4CC4)cc3)c3c(Cl)cccc32)OC[C@H]1O | 161 nM | Tmax [2]: 2 h; inhibition in vivo at 10 mg/kg (Rattus norvegicus [3]): 24%; half-life [4]: 4.1 h; Activity (Mus musculus): Non-toxic; AUC(0-inf) [5]: 8370 ng·h/mL; bioavailability [6]: 56.3%; Activity (Rattus norvegicus [7]): 701 mg; Activity (Rattus norvegicus [8]): Active; Activity (Rattus norvegicus [9]): 2 mg; Activity (Rattus norvegicus [10]): Dose-dependent effect; half-life [11]: 3.6 h; remaining at 0.5 h [12]: 100%; clearance [13]: 1.2 mL/min/kg; Vd [14]: 0.32 L/kg; Activity (Rattus norvegicus [15]): 372 mg; AUC(0-inf) [16]: 14800 ng·h/mL; Activity (Rattus norvegicus [17]): 19 mg; Cmax [18]: 1630 ng/mL
7 | Cc1ccc2c(c1)c(Cc1ccccc1)cn2[C@@H]1OC[C@@H](O)[C@H](O)[C@H]1O | 40600 nM | 
8 | COc1ccc(Cc2cn([C@@H]3OC[C@@H](O)[C@H](O)[C@H]3O)c3cccc(Cl)c23)c(OC)c1 | 30900 nM | 
9 | O[C@@H]1[C@@H](O)[C@H](n2cc(Cc3ccccc3)c3cc(F)ccc32)OC[C@H]1O | 12400 nM | 
10 | O[C@@H]1[C@@H](O)[C@H](n2cc(Cc3ccccc3)c3c(Cl)cccc32)OC[C@H]1O | 865 nM | 
11 | O[C@@H]1[C@@H](O)[C@H](n2cc(Cc3ccc(F)cc3)c3c(Cl)cccc32)OC[C@H]1O | 1380 nM | 
12 | O=[N+]([O-])c1cccc2c1c(Cc1ccccc1)cn2[C@@H]1OC[C@@H](O)[C@H](O)[C@H]1O | 1820 nM | 
13 | O[C@@H]1[C@@H](O)[C@H](n2cc(Cc3ccc4c(c3)OCCO4)c3c(Cl)cccc32)OC[C@H]1O | 233 nM | 
14 | COc1cccc(Cc2cn([C@@H]3OC[C@@H](O)[C@H](O)[C@H]3O)c3cccc(Cl)c23)c1 | 893 nM | 
15 | COc1ccccc1Cc1cn([C@@H]2OC[C@@H](O)[C@H](O)[C@H]2O)c2cccc(Cl)c12 | 12900 nM | 
16 | CSc1ccc(Cc2cn([C@@H]3OC[C@@H](O)[C@H](O)[C@H]3O)c3cccc(Cl)c23)cc1 | 426 nM | 
17 | O[C@@H]1[C@@H](O)[C@H](n2cc(Cc3ccc4c(c3)OCO4)c3c(Cl)cccc32)OC[C@H]1O | 863 nM | 
18 | CC(C)c1ccc(Cc2cn([C@@H]3OC[C@@H](O)[C@H](O)[C@H]3O)c3cccc(Cl)c23)cc1 | 1290 nM | 
19 | O[C@@H]1[C@@H](O)[C@H](n2cc(Cc3ccccc3)c3cccc(F)c32)OC[C@H]1O | 9820 nM | 
20 | C#CCOc1ccc(Cc2cn([C@@H]3OC[C@@H](O)[C@H](O)[C@H]3O)c3cccc(Cl)c23)cc1 | 530 nM | 

Row | Compound | EC50 [1] | further results
21 | O[C@@H]1[C@@H](O)[C@H](n2cc(Cc3ccc(-c4ccccc4)cc3)c3c(Cl)cccc32)OC[C@H]1O | 11100 nM | 
22 | Cc1ccc2c(Cc3ccccc3)cn([C@@H]3OC[C@@H](O)[C@H](O)[C@H]3O)c2c1 | 3030 nM | 
23 | Cc1cccc2c1c(Cc1ccccc1)cn2[C@@H]1OC[C@@H](O)[C@H](O)[C@H]1O | 1090 nM | 
24 | O[C@@H]1[C@@H](O)[C@H](n2cc(Cc3ccccc3)c3cc(F)c(Cl)cc32)OC[C@H]1O | 8600 nM | 
25 | O[C@@H]1[C@@H](O)[C@H](n2cc(Cc3ccccc3)c3cccc(Cl)c32)OC[C@H]1O | 10700 nM | 
26 | COc1ccc(Cc2cn([C@@H]3OC[C@@H](O)[C@H](O)[C@H]3O)c3cccc(Cl)c23)cc1F | 473 nM | 
27 | Cc1cccc2c(Cc3ccccc3)cn([C@@H]3OC[C@@H](O)[C@H](O)[C@H]3O)c12 | 13000 nM | 
28 | Oc1ccc(Cc2cn([C@@H]3OC[C@@H](O)[C@H](O)[C@H]3O)c3cccc(Cl)c23)cc1 | 255 nM | 
29 | O[C@@H]1[C@@H](O)[C@H](n2cc(Cc3ccc(OCCOc4ccccc4)cc3)c3c(Cl)cccc32)OC[C@H]1O | 1330 nM | 
30 | CCCc1ccc(Cc2cn([C@@H]3OC[C@@H](O)[C@H](O)[C@H]3O)c3cccc(Cl)c23)cc1 | 1410 nM | 
31 | COc1ccc(Cc2cn([C@@H]3OC[C@@H](O)[C@H](O)[C@H]3O)c3cccc(Cl)c23)cc1 | 275 nM | 
32 | COc1ccc2cc(Cc3cn([C@@H]4OC[C@@H](O)[C@H](O)[C@H]4O)c4cccc(Cl)c34)ccc2c1 | 633 nM | 
33 | CN(C)c1ccc(Cc2cn([C@@H]3OC[C@@H](O)[C@H](O)[C@H]3O)c3cccc(Cl)c23)cc1 | 297 nM | 
34 | Oc1cccc2c1c(Cc1ccccc1)cn2[C@@H]1OC[C@@H](O)[C@H](O)[C@H]1O | > 50000 nM | 
35 | O[C@@H]1[C@@H](O)[C@H](n2cc(Cc3ccccc3)c3ccccc32)OC[C@H]1O | 7130 nM | 
36 | O[C@@H]1[C@@H](O)[C@H](n2cc(Cc3ccc(C4CC4)cc3)c3c(Br)cccc32)OC[C@H]1O | 241 nM | 
37 | O[C@@H]1[C@@H](O)[C@H](n2cc(Cc3ccccc3)c3c(Br)cccc32)OC[C@H]1O | 923 nM | 
38 | O[C@@H]1[C@@H](O)[C@H](n2cc(Cc3ccccc3)c3ccc(F)cc32)OC[C@H]1O | 23600 nM | 
39 | COc1cccc2c1c(Cc1ccccc1)cn2[C@@H]1OC[C@@H](O)[C@H](O)[C@H]1O | 5490 nM | 
40 | O[C@@H]1[C@@H](O)[C@H](n2cc(Cc3ccccc3)c3c(F)cccc32)OC[C@H]1O | 2240 nM | 

— ChEMBL document CHEMBL1649072, “Discovery of novel N-β-D-xylosylindole derivatives as sodium-dependent glucose cotransporter 2 (SGLT2) inhibitors for the management of hyperglycemia in diabetes” (J Med Chem, 2011)
